# According to ChEMBL document CHEMBL1649328, “Assessment of pandemic and seasonal influenza A (H1N1) virus susceptibility to neuraminidase inhibitors in three enzyme activity inhibition assays” (Antimicrob Agents Chemother, 2010):
# Legend:
# Type in all cases: functional, organism-based
# Influenza A virus [1] = experiment: Antiviral activity against influenza A (A/Washington/29/2009 (H1N1)) virus harboring neuraminidase H275Y mutant after 16 to 18 hrs by fetuin substrate based colorimetric assay
# In short: (§1)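 Colorimetric NA inhibition with fetuin substrate. Virus was diluted in NA-Star buffer (26 mM MES, 4 mM CaCl2, pH 6.0) to give OD549 of 0.4–0.8 after 18 h. It was preincubated with ten half-log inhibitor dilutions (0.03–1,000 nM final) for 1 h at 37°C, then with fetuin (5.5 mg/ml final) for 16–18 h at 37°C. Released sialic acid was read at 549 nm after periodate/TBA reaction and butanol extraction. IC50 came from a Vmax·[1−x/(K+x)] fit, mean of ≥2 experiments.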
# Influenza A virus [2] = experiment: Antiviral activity against influenza A (A/Hong Kong/2369/2009 (H1N1)) virus harboring neuraminidase H275Y mutant after 16 to 18 hrs by fetuin substrate based colorimetric assay; in short: as §1
# Influenza A virus [3] = experiment: Antiviral activity against influenza A (A/North Carolina/01/2009 (H1N1)) virus harboring neuraminidase H275Y mutant after 30 mins by MUNANA substrate based fluorometric assay
# In short: (§2)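 Fluorometric NA inhibition with MUNANA (100 μM final). Titrated virus in NA-Star buffer (26 mM MES, 4 mM CaCl2, pH 6.0) was preincubated with ten half-log inhibitor dilutions (0.03–1,000 nM final) for 30 min at 37°C, then with substrate for 30 min at 37°C. The reaction was stopped with 0.1 M glycine in 25% ethanol, pH 10.7, and 4-methylumbelliferone was read at ex 365/em 450 nm. IC50 came from a Vmax·[1−x/(K+x)] fit, mean of ≥3 experiments.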
# Influenza A virus [4] = experiment: Antiviral activity against influenza A (A/Hong Kong/2369/2009 (H1N1)) virus harboring neuraminidase H275Y mutant after 30 mins by MUNANA substrate based fluorometric assay; in short: as §2
# Influenza A virus [5] = experiment: Antiviral activity against influenza A (A/Osaka/180/2009 (H1N1)) virus harboring neuraminidase H275Y mutant after 30 mins by MUNANA substrate based fluorometric assay; in short: as §2
# Influenza A virus [6] = experiment: Antiviral activity against influenza A (A/Osaka/180/2009 (H1N1)) virus harboring neuraminidase H275Y mutant after 30 mins by NA-star substrate based chemiluminescent assay
# In short: (§3)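 Titrated virus in NA-Star buffer (26 mM MES, 4 mM CaCl2, pH 6.0) was preincubated with ten half-log inhibitor dilutions (0.03–1,000 nM final) for 30 min at 37°C, then with substrate for 30 min at room temperature. Accelerator solution was added and luminescence read for 0.1 s. IC50 came from a Vmax·[1−x/(K+x)] fit, mean of ≥3 experiments.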
# Influenza A virus [7] = experiment: Antiviral activity against influenza A (A/Washington/29/2009 (H1N1)) virus harboring neuraminidase H275Y mutant after 30 mins by NA-star substrate based chemiluminescent assay; in short: as §3
# Influenza A virus [8] = experiment: Antiviral activity against influenza A (A/Montana/02/2009 (H1N1)) virus harboring neuraminidase H275Y mutant after 16 to 18 hrs by fetuin substrate based colorimetric assay; in short: as §1
# Influenza A virus [9] = experiment: Antiviral activity against influenza A (A/Singapore/57/2009 (H1N1)) virus harboring neuraminidase H275Y mutant after 30 mins by NA-star substrate based chemiluminescent assay; in short: as §3
# Influenza A virus [10] = experiment: Antiviral activity against influenza A (A/Osaka/180/2009 (H1N1)) virus harboring neuraminidase H275Y mutant after 16 to 18 hrs by fetuin substrate based colorimetric assay; in short: as §1
# Influenza A virus [11] = experiment: Antiviral activity against influenza A (A/North Carolina/01/2009 (H1N1)) virus harboring neuraminidase H275Y mutant after 16 to 18 hrs by fetuin substrate based colorimetric assay; in short: as §1
# Influenza A virus [12] = experiment: Antiviral activity against influenza A (A/Montana/02/2009 (H1N1)) virus harboring neuraminidase H275Y mutant after 30 mins by NA-star substrate based chemiluminescent assay; in short: as §3
# Influenza A virus [13] = experiment: Antiviral activity against influenza A (A/Montana/02/2009 (H1N1)) virus harboring neuraminidase H275Y mutant after 30 mins by MUNANA substrate based fluorometric assay; in short: as §2
# Influenza A virus [14] = experiment: Antiviral activity against influenza A (A/Hong Kong/2369/2009 (H1N1)) virus harboring neuraminidase H275Y mutant after 30 mins by NA-star substrate based chemiluminescent assay; in short: as §3
# Influenza A virus [15] = experiment: Antiviral activity against influenza A (A/Singapore/57/2009 (H1N1)) virus harboring neuraminidase H275Y mutant after 16 to 18 hrs by fetuin substrate based colorimetric assay; in short: as §1
# Influenza A virus [16] = experiment: Antiviral activity against influenza A (A/Singapore/57/2009 (H1N1)) virus harboring neuraminidase H275Y mutant after 30 mins by MUNANA substrate based fluorometric assay; in short: as §2
# Influenza A virus [17] = experiment: Antiviral activity against influenza A (A/Washington/29/2009 (H1N1)) virus harboring neuraminidase H275Y mutant after 30 mins by MUNANA substrate based fluorometric assay; in short: as §2
# Influenza A virus [18] = experiment: Antiviral activity against influenza A (A/North Carolina/01/2009 (H1N1)) virus harboring neuraminidase H275Y mutant after 30 mins by NA-star substrate based chemiluminescent assay; in short: as §3
Compound,IC50 (Influenza A virus [1]) [nM],IC50 (Influenza A virus [2]) [nM],IC50 (Influenza A virus [3]) [nM],IC50 (Influenza A virus [4]) [nM],IC50 (Influenza A virus [5]) [nM],IC50 (Influenza A virus [6]) [nM],IC50 (Influenza A virus [7]) [nM],IC50 (Influenza A virus [8]) [nM],IC50 (Influenza A virus [9]) [nM],IC50 (Influenza A virus [10]) [nM],IC50 (Influenza A virus [11]) [nM],IC50 (Influenza A virus [12]) [nM],IC50 (Influenza A virus [13]) [nM],IC50 (Influenza A virus [14]) [nM],IC50 (Influenza A virus [15]) [nM],IC50 (Influenza A virus [16]) [nM],IC50 (Influenza A virus [17]) [nM],IC50 (Influenza A virus [18]) [nM]
CO[C@@H]([C@@H]1OC(C(=O)O)=C[C@H](NC(=N)N)[C@H]1NC(C)=O)[C@H](O)CO [LANINAMIVIR],2.14,2.16,0.92,1.08,1.43,0.48,0.82,0.82,0.74,3.32,0.89,0.34,1.05,0.78,1.12,0.87,1.19,0.34
CC(=O)N[C@H]1[C@H]([C@H](O)[C@H](O)CO)OC(C(=O)O)=C[C@@H]1NC(=N)N [ZANAMIVIR],2.66,3.61,1.16,1.02,1.29,0.35,0.51,2.38,0.4,3.17,1.96,0.42,1.15,0.43,2.83,1,0.83,0.42
